Results from ChEMBL document CHEMBL3259616, “New Ianthelliformisamine derivatives as antibiotic enhancers against resistant Gram-negative bacteria” (J Med Chem, 2014).
In brackets after ≈: the same amount, converted by molar mass. Activity calls are given as the source filed them. No cut-off for these calls is given here.

Columns and labels:
[1] = tested on: Pseudomonas aeruginosa PAO1; experiment: Inhibition of multidrug resistance efflux pump in Pseudomonas aeruginosa PAO1 assessed as depolarization by spectrofluorometry
Procedure, shortened: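 PAO1 grown 24 h at 37 °C in MH broth, washed twice in buffered 250 mM sucrose with 5 mM MgSO4. Loaded with 3 μM 3,3-diethylthiodicarbocyanine iodide for 1 h at 37 °C, then derivative added at various concentrations. Fluorescence read at 0–21 min intervals. Maximum taken as 3 μM dye alone in buffer.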

Pseudomonas aeruginosa [2] = experiment: Disruption of outermembrane in Pseudomonas aeruginosa PAO1 assessed as ATP efflux at 2 to 200 uM by bioluminescence method in presence of 2 to 50 ug/ml doxycycline; assay type: functional, organism-based
Procedure, shortened: (§1)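 After 5 min an aliquot was vortexed, luciferin–luciferase added and luminescence read for 5 s. ATP quantified with an internal standard; maximal release set with 0.02% […].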

Pseudomonas aeruginosa [3] = experiment: Disruption of outermembrane in Pseudomonas aeruginosa PAO1 assessed as ATP efflux at 2 mM by bioluminescence method; assay type: functional; procedure, shortened: as §1
Klebsiella aerogenes [4] = experiment: Inhibition of multidrug resistance efflux pump in Enterobacter aerogenes EA289 assessed as dose required to restore 2 ug/ml doxycycline-induced inhibition of visible growth after 18 hrs by standard broth dilution method
Procedure, shortened: (§2)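 Broth microdilution in MH broth, inoculum 10^5 CFU in 200 μL, 2-fold serial dilutions of derivative with fixed antibiotic (2 μg/mL). Lowest derivative concentration giving complete inhibition of visible growth after 18 h at 37 °C recorded. Antibiotics dissolved in DMSO. Independently repeated at least three times.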

Klebsiella pneumoniae [5] = experiment: Antibacterial activity against Klebsiella pneumoniae KPC2 ST258 assessed as inhibition of visible growth after 18 hrs incubation by standard broth dilution method; assay type: functional; details: KPC2, 18 h
Procedure, shortened: (§3)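 Broth microdilution per CA-SFM: inoculum 10^5 CFU in 200 μL Mueller–Hinton broth with 2-fold serial dilutions of compound; MIC = lowest concentration with no visible growth after 18 h at 37 °C. Independently repeated at least three times. Strains kept at −80 °C in 15% glycerol and grown routinely in MH broth at 37 °C.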

Pseudomonas aeruginosa [6] = experiment: Disruption of outermembrane in Pseudomonas aeruginosa PAO1 assessed as rate of nitrocefin hydrolysis at 500 uM spectrophotometrically; assay type: functional, organism-based
Procedure, shortened: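 PAO1 grown in MH broth at 37 °C to OD600 0.5; then room temperature. Cells centrifuged and washed once in 20 mM potassium phosphate pH 7.2 with 1 mM MgCl2, then exposed to compound. Nitrocefin added to final 50 μg/mL as periplasmic β-lactamase substrate; hydrolysis followed as rising absorbance at 490 nm against untreated control.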

[7] = tested on: Pseudomonas aeruginosa PAO1; experiment: Inhibition of multidrug resistance efflux pump in Pseudomonas aeruginosa PAO1 assessed as dose required to restore 2 ug/ml doxycycline-induced inhibition of visible growth after 18 hrs by standard broth dilution method; procedure, shortened: as §2
Klebsiella pneumoniae [8] = experiment: Inhibition of multidrug resistance efflux pump in Klebsiella pneumoniae KPC2 ST258 assessed as dose required to restore 2 ug/ml doxycycline-induced inhibition of visible growth after 18 hrs by standard broth dilution method
Procedure, shortened: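 Broth microdilution in Mueller-Hinton broth, CA-SFM recommendations. Inoculum 10^5 CFU in 200 μL containing 2-fold serial dilutions of derivative plus doxycycline at 2 μg/mL, 37 °C for 18 h. Antibiotics dissolved in DMSO, up to 5% v/v. Repeated independently at least three times.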

Pseudomonas aeruginosa [9] = experiment: Antibacterial activity against Pseudomonas aeruginosa PAO1 assessed as inhibition of visible growth after 18 hrs incubation by standard broth dilution method; assay type: functional; details: PAO1, 18 h; procedure, shortened: as §3
[10] = tested on: Pseudomonas aeruginosa PAO1; experiment: Inhibition of multidrug resistance efflux pump in Pseudomonas aeruginosa PAO1 assessed as dose required to restore 2 ug/ml chloramphenicol-induced inhibition of visible growth after 18 hrs by standard broth dilution method; procedure, shortened: as §2
Staphylococcus aureus = experiment: Antibacterial activity against Staphylococcus aureus DSM799 assessed as inhibition of visible growth after 18 hrs incubation by standard broth dilution method; assay type: functional; details: DSM799, 18 h; procedure, shortened: as §3
[11] = tested on: Pseudomonas aeruginosa PAO1; experiment: Inhibition of multidrug resistance efflux pump in Pseudomonas aeruginosa PAO1 assessed as dose required to restore 2 ug/ml cefepime-induced inhibition of visible growth after 18 hrs by standard broth dilution method; procedure, shortened: as §2
[12] = Cytotoxicity against CHOK1 cells assessed as decrease in cell viability after 24 hrs by WST-1 assay; assay type: cell-based; details: Cricetulus griseus, CHO-K1, 24 h
Procedure, shortened: (§4)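 CHO-K1 (McCoy's 5A) and human fibroblasts (DMEM), both with 10% bovine calf serum, 2 mM glutamine, penicillin/streptomycin, 37 °C, 5% CO2. Seeded, left overnight, then exposed to various compound concentrations in triplicate for 24 h at 37 °C. Washed three times in PBS, 30 min in PBS with 10% WST-1, A450. Viability as % of medium-only control; IC50 by nonlinear regression.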

Klebsiella aerogenes [13] = experiment: Antibacterial activity against Enterobacter aerogenes EA289 assessed as inhibition of visible growth after 18 hrs incubation by standard broth dilution method; assay type: functional; details: EA289, 18 h; procedure, shortened: as §3
[14] = Cytotoxicity against human fibroblasts assessed as decrease in cell viability after 24 hrs by WST-1 assay; assay type: cell-based; details: Fibroblast; procedure, shortened: as §4
Pseudomonas aeruginosa [15] = experiment: Disruption of outermembrane in Pseudomonas aeruginosa PAO1 assessed as ATP efflux at 2 to 200 uM by bioluminescence method; assay type: functional, organism-based; procedure, shortened: as §1

| SMILES | inhibition [1] | inhibition (Pseudomonas aeruginosa [2]) | Activity (Pseudomonas aeruginosa [3]) [%] | Activity (Klebsiella aerogenes [4]) [µM] | MIC (Klebsiella pneumoniae [5]) [µM] | inhibition (Pseudomonas aeruginosa [6]) | Activity [7] [µM] | inhibition [7] | Activity (Klebsiella pneumoniae [8]) [µM] | MIC (Pseudomonas aeruginosa [9]) [µM] | Activity [10] [µM] | MIC (Staphylococcus aureus) [µM] | Activity [11] [µM] | IC50 [12] [µM] | MIC (Klebsiella aerogenes [13]) [µM] | IC50 [14] [µM] | inhibition (Pseudomonas aeruginosa [15]) |
| --- | --- | --- | --- | --- | --- | --- | --- | --- | --- | --- | --- | --- | --- | --- | --- | --- | --- |
| COc1c(Br)cc(/C=C/C(=O)NCCCN(CCCN)CCCN)cc1Br | Dose-dependent effect | inactive | <16 | 6.25 | > 200 | inactive | 3.12 | Dose-dependent effect | 3.12 | 100 (≈ 50.6 µg/mL) | 100 | 50 (≈ 25.3 µg/mL) | 0.4 | 846 | > 200 | 345 | inactive |
| COc1c(Br)cc(/C=C/C(=O)NCCCCCN)cc1Br |  |  |  | > 100 | > 200 |  | > 100 | Dose-dependent effect | 6.25 | > 200 |  | > 200 |  |  | > 200 |  |  |
| COc1c(Br)cc(/C=C/C(=O)NCCCOCCCCOCCCN)cc1Br |  |  |  | > 100 | > 200 |  | > 100 | Dose-dependent effect | >100 | > 200 |  | > 200 |  |  | > 200 |  |  |
| C[C@H]1c2cccc(O)c2C(=O)C2=C(O)[C@]3(O)C(=O)C(C(N)=O)=C(O)[C@@H](N(C)C)[C@@H]3[C@@H](O)[C@@H]21 [DOXYCYCLINE] |  |  |  |  |  |  |  |  |  | 112 (≈ 49.8 µg/mL) |  | < 3 |  |  | 56 (≈ 24.9 µg/mL) |  |  |
| COc1c(Br)cc(/C=C/C(=O)NCCCN)cc1Br |  |  |  | > 100 | > 200 |  | 100 | Dose-dependent effect | 100 | 100 (≈ 39.2 µg/mL) |  | > 200 |  |  | > 200 |  |  |
| COc1c(Br)cc(/C=C/C(=O)NCCCNCCCCNCCCN)cc1Br [IANTHELLIFORMISAMINE A] |  |  |  | > 100 | > 200 |  | 12.5 | Dose-dependent effect | >100 | 200 (≈ 104 µg/mL) |  | 200 (≈ 104 µg/mL) |  |  | > 200 |  |  |
| COc1c(Br)cc(/C=C/C(=O)NCCCN2CCCC2)cc1Br |  |  |  | > 100 | > 200 |  | 25 | Dose-dependent effect | >100 | > 200 |  | > 200 |  |  | > 200 |  |  |
| CO/N=C(\C(=O)N[C@@H]1C(=O)N2C(C(=O)[O-])=C(C[N+]3(C)CCCC3)CS[C@H]12)c1csc(N)n1 [CEFEPIME] |  |  |  |  |  |  |  |  |  | 26 (≈ 12.5 µg/mL) |  |  |  |  | 52 (≈ 25 µg/mL) |  |  |
| COc1c(Br)cc(/C=C/C(=O)NCCCNCCCCN)cc1Br.Cl.Cl |  |  |  | 25 | > 200 |  | 12.5 | Dose-dependent effect | 3.12 | > 200 | 200 | > 200 | 0.8 | 1660 | 100 | 129 |  |
| COc1c(Br)cc(/C=C/C(=O)NCCCCN)cc1Br |  |  |  | > 100 | > 200 |  | > 100 | Dose-dependent effect | >100 | > 200 |  | > 200 |  |  | > 200 |  |  |
| COc1c(Br)cc(/C=C/C(=O)NCCCN2CCOCC2)cc1Br |  |  |  | > 100 | > 200 |  | > 100 | Dose-dependent effect | >100 | > 200 |  | > 200 |  |  | > 200 |  |  |
| COc1c(Br)cc(/C=C/C(=O)NCCCN(C)CCCN)cc1Br |  |  |  |  | > 200 |  |  |  |  | 200 (≈ 92.6 µg/mL) |  | > 200 |  | 174 | > 200 | 24 |  |
| COc1c(Br)cc(/C=C/C(=O)NCCNCCNCCN)cc1Br |  |  |  | > 100 | > 200 |  | > 100 | Dose-dependent effect | >100 | > 200 |  | > 200 |  |  | > 200 |  |  |
| COc1c(Br)cc(/C=C/C(=O)NCCCNCCCNCCCNC(=O)/C=C/c2cc(Br)c(OC)c(Br)c2)cc1Br |  |  |  | 12.5 | 12.5 (≈ 10.3 µg/mL) |  | 3.12 | Dose-dependent effect | 12.5 | 25 (≈ 20.6 µg/mL) | 12.5 | 12.5 (≈ 10.3 µg/mL) | 1.6 | 663 | 100 (≈ 82.4 µg/mL) | 237 |  |
| COc1c(Br)cc(/C=C/C(=O)NCCCCNCCCN)cc1Br.Cl.Cl |  |  |  | 6.25 | > 200 |  | 3.12 | Dose-dependent effect | 3.12 | 200 | 100 | 200 | 3.12 | 108 | > 200 | 33 |  |
| COc1c(Br)cc(/C=C/C(=O)NCCNCCNCCNCCN)cc1Br |  |  |  | 12.5 | > 200 |  | 6.25 | Dose-dependent effect | 3.12 | 100 (≈ 50.7 µg/mL) | 100 | 50 (≈ 25.4 µg/mL) | 6.25 | 573 | 200 (≈ 101 µg/mL) | 237 |  |
| COc1c(Br)cc(/C=C/C(=O)NCCN)cc1Br |  |  |  | > 100 | > 200 |  | > 100 | Dose-dependent effect | 50 | > 200 |  | > 200 |  |  | > 200 |  |  |
| O=C(N[C@H](CO)[C@H](O)c1ccc([N+](=O)[O-])cc1)C(Cl)Cl [CHLORAMPHENICOL] |  |  |  |  |  |  |  |  |  | > 200 |  |  |  |  | > 200 |  |  |
| COc1c(Br)cc(/C=C/C(=O)NCCCN2CCN(CCCN)CC2)cc1Br |  |  |  | > 100 | > 200 |  |  |  | >100 | > 200 |  | 6.25 (≈ 3.24 µg/mL) |  |  | > 200 |  |  |
